Assay results published in ChEMBL document CHEMBL4689842, “EUbOPEN Chemogenomics Library wave 1” (2021).

System: HEK-293T
Assay: Multiplex assay against HEK293T;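 on Population Tubulin-Different-Phenotype (%): share of the cells with healthy nuclei that show this phenotype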
Assay type: toxicity, cell-based
Conditions: human
Procedure, shortened: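 At seeding, live cells were stained with Hoechst33342, BioTracker Green Microtubule Cytoskeleton Dye, MitoTracker Red and Annexin V Alexa Fluor 680. After compound addition they were imaged on a CQ1 microscope at 37°C and 5% CO2, and CellPathfinder machine-learning gating sorted them into Hoechst high-intensity objects or normal cells, with normal cells further split into healthy, pyknosed or fragmented nuclei and pyknosed cells into mitotic or apoptotic. Tubulin, mitochondrial-mass and membrane-permeability phenotypes are given as per cents of cells with healthy nuclei.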

[1] = 12 h, 1 µM, compound concentration 1 uM, replicate 1
[2] = 12 h, 1 µM, compound concentration 1 uM, replicate 2
[3] = 12 h, 10 µM, compound concentration 10 uM, replicate 1
[4] = 12 h, 10 µM, compound concentration 10 uM, replicate 2
[5] = 24 h, 1 µM, compound concentration 1 uM, replicate 1
[6] = 24 h, 1 µM, compound concentration 1 uM, replicate 2
[7] = 24 h, 10 µM, compound concentration 10 uM, replicate 1
[8] = 24 h, 10 µM, compound concentration 10 uM, replicate 2
[9] = 48 h, 1 µM, compound concentration 1 uM, replicate 1
[10] = 48 h, 1 µM, compound concentration 1 uM, replicate 2
[11] = 48 h, 10 µM, compound concentration 10 uM, replicate 1
[12] = 48 h, 10 µM, compound concentration 10 uM, replicate 2

## COC(=O)C1=C(C)NC(C)=C(C(=O)OCCCN2CCC(c3ccccc3)(c3ccccc3)CC2)[C@H]1c1cccc([N+](=O)[O-])c1 [NIGULDIPINE]
[1]
  Population Apoptotic (%): 86%
  Population Fragmented Nuclei (%): 7%
  Population Healthy Nuclei (%): 34%
  Population Hoechst High Intensity Objects (%): 9%
  Population Membrane Permeable-Phenotype (%): 2%
  Population Mitochondria Different-Phenotype (%): 98%
  Population Mitotic Cells (%): 13%
  Population Normal (%): 90%
  Population Pyknosed Nuclei (%): 58%
  Population Tubulin-Different-Phenotype (%): 97%
  Total Cell Count: 272
[2]
  Population Apoptotic (%): 91%
  Population Fragmented Nuclei (%): 5%
  Population Healthy Nuclei (%): 32%
  Population Hoechst High Intensity Objects (%): 5%
  Population Membrane Permeable-Phenotype (%): 1%
  Population Mitochondria Different-Phenotype (%): 100%
  Population Mitotic Cells (%): 8%
  Population Normal (%): 94%
  Population Pyknosed Nuclei (%): 62%
  Population Tubulin-Different-Phenotype (%): 98%
  Total Cell Count: 177
[3]
  Population Apoptotic (%): 81%
  Population Fragmented Nuclei (%): 18%
  Population Healthy Nuclei (%): 2%
  Population Hoechst High Intensity Objects (%): 15%
  Population Membrane Permeable-Phenotype (%): 0%
  Population Mitochondria Different-Phenotype (%): 66%
  Population Mitotic Cells (%): 18%
  Population Normal (%): 84%
  Population Pyknosed Nuclei (%): 79%
  Population Tubulin-Different-Phenotype (%): 66%
  Total Cell Count: 266
[4]
  Population Apoptotic (%): 63%
  Population Fragmented Nuclei (%): 6%
  Population Healthy Nuclei (%): 1%
  Population Hoechst High Intensity Objects (%): 7%
  Population Membrane Permeable-Phenotype (%): 66%
  Population Mitochondria Different-Phenotype (%): 0%
  Population Mitotic Cells (%): 36%
  Population Normal (%): 92%
  Population Pyknosed Nuclei (%): 91%
  Population Tubulin-Different-Phenotype (%): 33%
  Total Cell Count: 202
[5]
  Population Apoptotic (%): 86%
  Population Fragmented Nuclei (%): 7%
  Population Healthy Nuclei (%): 41%
  Population Hoechst High Intensity Objects (%): 11%
  Population Membrane Permeable-Phenotype (%): 0%
  Population Mitochondria Different-Phenotype (%): 99%
  Population Mitotic Cells (%): 13%
  Population Normal (%): 88%
  Population Pyknosed Nuclei (%): 50%
  Population Tubulin-Different-Phenotype (%): 97%
  Total Cell Count: 293
[6]
  Population Apoptotic (%): 95%
  Population Fragmented Nuclei (%): 6%
  Population Healthy Nuclei (%): 44%
  Population Hoechst High Intensity Objects (%): 3%
  Population Membrane Permeable-Phenotype (%): 1%
  Population Mitochondria Different-Phenotype (%): 100%
  Population Mitotic Cells (%): 4%
  Population Normal (%): 96%
  Population Pyknosed Nuclei (%): 49%
  Population Tubulin-Different-Phenotype (%): 98%
  Total Cell Count: 181
[7]
  Population Apoptotic (%): 88%
  Population Fragmented Nuclei (%): 20%
  Population Healthy Nuclei (%): 3%
  Population Hoechst High Intensity Objects (%): 12%
  Population Membrane Permeable-Phenotype (%): 11%
  Population Mitochondria Different-Phenotype (%): 66%
  Population Mitotic Cells (%): 11%
  Population Normal (%): 87%
  Population Pyknosed Nuclei (%): 75%
  Population Tubulin-Different-Phenotype (%): 77%
  Total Cell Count: 263
[8]
  Population Apoptotic (%): 79%
  Population Fragmented Nuclei (%): 4%
  Population Healthy Nuclei (%): 1%
  Population Hoechst High Intensity Objects (%): 6%
  Population Membrane Permeable-Phenotype (%): 50%
  Population Mitochondria Different-Phenotype (%): 0%
  Population Mitotic Cells (%): 20%
  Population Normal (%): 93%
  Population Pyknosed Nuclei (%): 94%
  Population Tubulin-Different-Phenotype (%): 0%
  Total Cell Count: 202
[9]
  Population Apoptotic (%): 85%
  Population Fragmented Nuclei (%): 9%
  Population Healthy Nuclei (%): 56%
  Population Hoechst High Intensity Objects (%): 9%
  Population Membrane Permeable-Phenotype (%): 0%
  Population Mitochondria Different-Phenotype (%): 99%
  Population Mitotic Cells (%): 14%
  Population Normal (%): 91%
  Population Pyknosed Nuclei (%): 34%
  Population Tubulin-Different-Phenotype (%): 96%
  Total Cell Count: 300
[10]
  Population Apoptotic (%): 97%
  Population Fragmented Nuclei (%): 6%
  Population Healthy Nuclei (%): 55%
  Population Hoechst High Intensity Objects (%): 8%
  Population Mitochondria Different-Phenotype (%): 98%
  Population Mitotic Cells (%): 2%
  Population Pyknosed Nuclei (%): 37%
  Population Tubulin-Different-Phenotype (%): 99%
  Total Cell Count: 203
[11]
  Population Fragmented Nuclei (%): 24%
  Population Healthy Nuclei (%): 3%
  Population Hoechst High Intensity Objects (%): 14%
  Population Membrane Permeable-Phenotype (%): 22%
  Population Mitochondria Different-Phenotype (%): 66%
  Population Normal (%): 85%
  Population Pyknosed Nuclei (%): 72%
  Population Tubulin-Different-Phenotype (%): 55%
  Total Cell Count: 283
[12]
  Population Apoptotic (%): 93%
  Population Fragmented Nuclei (%): 11%
  Population Healthy Nuclei (%): 6%
  Population Hoechst High Intensity Objects (%): 5%
  Population Membrane Permeable-Phenotype (%): 41%
  Population Mitochondria Different-Phenotype (%): 75%
  Population Mitotic Cells (%): 6%
  Population Normal (%): 94%
  Population Pyknosed Nuclei (%): 82%
  Population Tubulin-Different-Phenotype (%): 66%
  Total Cell Count: 201

## CC(C)CC(=O)Nc1[nH]nc2c1CN(C(=O)C1CCN(C)CC1)C2(C)C [PHA-793887]
[1]
  Population Apoptotic (%): 21%
  Population Fragmented Nuclei (%): 10%
  Population Healthy Nuclei (%): 72%
  Population Hoechst High Intensity Objects (%): 8%
  Population Membrane Permeable-Phenotype (%): 5%
  Population Mitochondria Different-Phenotype (%): 4%
  Population Mitotic Cells (%): 78%
  Population Normal (%): 91%
  Population Pyknosed Nuclei (%): 17%
  Population Tubulin-Different-Phenotype (%): 2%
  Total Cell Count: 604
[2]
  Population Apoptotic (%): 20%
  Population Fragmented Nuclei (%): 9%
  Population Healthy Nuclei (%): 87%
  Population Hoechst High Intensity Objects (%): 2%
  Population Membrane Permeable-Phenotype (%): 1%
  Population Mitochondria Different-Phenotype (%): 6%
  Population Mitotic Cells (%): 80%
  Population Normal (%): 97%
  Population Pyknosed Nuclei (%): 3%
  Population Tubulin-Different-Phenotype (%): 4%
  Total Cell Count: 1420
[3]
  Population Apoptotic (%): 21%
  Population Fragmented Nuclei (%): 13%
  Population Healthy Nuclei (%): 69%
  Population Hoechst High Intensity Objects (%): 12%
  Population Membrane Permeable-Phenotype (%): 2%
  Population Mitochondria Different-Phenotype (%): 7%
  Population Mitotic Cells (%): 78%
  Population Normal (%): 87%
  Population Pyknosed Nuclei (%): 16%
  Population Tubulin-Different-Phenotype (%): 3%
  Total Cell Count: 585
[4]
  Population Apoptotic (%): 25%
  Population Fragmented Nuclei (%): 7%
  Population Healthy Nuclei (%): 89%
  Population Hoechst High Intensity Objects (%): 5%
  Population Membrane Permeable-Phenotype (%): 0%
  Population Mitotic Cells (%): 74%
  Population Normal (%): 94%
  Population Pyknosed Nuclei (%): 2%
  Population Tubulin-Different-Phenotype (%): 2%
  Total Cell Count: 1190
[5]
  Population Apoptotic (%): 27%
  Population Fragmented Nuclei (%): 9%
  Population Healthy Nuclei (%): 81%
  Population Hoechst High Intensity Objects (%): 4%
  Population Membrane Permeable-Phenotype (%): 7%
  Population Mitochondria Different-Phenotype (%): 3%
  Population Mitotic Cells (%): 72%
  Population Normal (%): 95%
  Population Pyknosed Nuclei (%): 9%
  Population Tubulin-Different-Phenotype (%): 4%
  Total Cell Count: 638
[6]
  Population Apoptotic (%): 11%
  Population Fragmented Nuclei (%): 23%
  Population Healthy Nuclei (%): 72%
  Population Hoechst High Intensity Objects (%): 3%
  Population Membrane Permeable-Phenotype (%): 2%
  Population Mitochondria Different-Phenotype (%): 2%
  Population Mitotic Cells (%): 88%
  Population Normal (%): 96%
  Population Pyknosed Nuclei (%): 3%
  Population Tubulin-Different-Phenotype (%): 6%
  Total Cell Count: 1935
[7]
  Population Apoptotic (%): 25%
  Population Fragmented Nuclei (%): 13%
  Population Healthy Nuclei (%): 70%
  Population Hoechst High Intensity Objects (%): 15%
  Population Membrane Permeable-Phenotype (%): 4%
  Population Mitochondria Different-Phenotype (%): 7%
  Population Mitotic Cells (%): 75%
  Population Normal (%): 84%
  Population Pyknosed Nuclei (%): 15%
  Population Tubulin-Different-Phenotype (%): 8%
  Total Cell Count: 545
[8]
  Population Apoptotic (%): 36%
  Population Fragmented Nuclei (%): 11%
  Population Healthy Nuclei (%): 86%
  Population Hoechst High Intensity Objects (%): 4%
  Population Membrane Permeable-Phenotype (%): 1%
  Population Mitotic Cells (%): 63%
  Population Normal (%): 95%
  Population Pyknosed Nuclei (%): 2%
  Population Tubulin-Different-Phenotype (%): 4%
  Total Cell Count: 1297
